Screening results deposited in PubChem BioAssay by several laboratories.
Keap1 Nrf2 FP – Keap1-Nrf2 (human) interaction inhibition | inhibition, % at 9.4 µM | Keap1 Kelch-Nrf2 peptide fluorescence polarization, 1536-well | actives 0.15% (n = 340,000); in the data active = inhibition above about 12%;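 also: human Keap1 Kelch domain with fluorescein labeled Nrf2 9mer peptide probe; 0% = neutral control wells and 100% = peptide positive control; higher means more block of Keap1 binding to Nrf2 peptide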
Target sequence (Q14145 whole entry, looked up, the tested form may be a part): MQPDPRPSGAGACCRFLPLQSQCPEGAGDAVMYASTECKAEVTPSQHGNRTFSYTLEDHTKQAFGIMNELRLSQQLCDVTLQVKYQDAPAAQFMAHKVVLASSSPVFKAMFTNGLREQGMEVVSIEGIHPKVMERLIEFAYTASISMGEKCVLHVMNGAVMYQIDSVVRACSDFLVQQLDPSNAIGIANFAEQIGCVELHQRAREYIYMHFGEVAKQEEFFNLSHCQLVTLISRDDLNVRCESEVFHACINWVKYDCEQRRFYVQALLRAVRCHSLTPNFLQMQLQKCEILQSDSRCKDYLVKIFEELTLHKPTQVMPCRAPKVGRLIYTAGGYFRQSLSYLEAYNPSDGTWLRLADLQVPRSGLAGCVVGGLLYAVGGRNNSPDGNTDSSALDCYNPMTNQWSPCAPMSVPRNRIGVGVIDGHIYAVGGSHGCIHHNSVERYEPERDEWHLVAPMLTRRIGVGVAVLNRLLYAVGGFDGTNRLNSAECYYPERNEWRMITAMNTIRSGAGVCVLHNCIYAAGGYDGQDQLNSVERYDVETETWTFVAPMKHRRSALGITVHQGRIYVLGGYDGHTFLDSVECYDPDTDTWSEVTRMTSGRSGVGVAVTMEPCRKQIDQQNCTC
DDE Tn7 FP inh – DD(E)-Tn7 binding inhibition, primary FP screen. P02675. FP displacement of FITC-Tn7 peptide from fibrin DD(E); 0% = median of compound wells per plate. inhibition, % at 8.3 µM. actives 0.13% (n = 370,000). AID 720508;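 active = inhibition above the mean of compounds falling within the control limits plus 3 SD of them, cut at about 14% in these data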;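 also: 0% = plate median of compound wells and 100% = 10 µM Aha-Tn7 peptide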
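Assay system: human fibrin DD(E). Input: DD(E) 2 µM final. Medium: Tris buffer with calcium and detergent, pH 7.8. Compound dosing: single point at 8.3 µM. Timing: 10 min plus 3 h, room temperature. Technique: fluorescence polarization of the labelled Tn7 tracer. Read-out: percent inhibition. Replicates: singlicate testing.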
Tn6 DDE FP – disrupts Tn6 cyclic peptide binding to fibrin D-Dimer-E complex; P02675; Fibrin DD(E) TRITC-Tn6 fluorescence polarization displacement; actives 0.21% (n = 370,000); inhibition, % at 8.3 µM; AID 720509;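 active = inhibition above a per-campaign cutoff: mean of compounds within control limits plus 3 SD, cut at about 15% in these data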;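 also: 0% = median of all compound wells on the plate and 100% = blocking peptide control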
LANA DNA inh – KSHV C-LANA DNA binding inhibition | MBP-C-LANA/FAM-LBS DNA binding, fluorescence polarization | inhibition, % at 9 µM | actives 0.078% (n = 340,000) | AID 504423;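 active = highest replicate inhibition at or above 60% at 9 µM, even if other replicates fall short; inactive = all replicates below 60% inhibition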;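 also: 0% = neutral control wells and 100% = 4 µM acridine orange control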
Cardiac RTF inh – cardiac RTF calcium desensitization; P19429+P45379; IANBD-labeled cardiac RTF, Ca2+ fluorescence; inhibition, % at 7.15 µM; actives 0.12% (n = 340,000);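 active = inhibition above the mean inhibition of all tested compounds plus 3 SD, cut at about 17% in these data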;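 also: assay run at fixed EC70 calcium of 1.6 mM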
cardiac RTF act – cardiac RTF calcium sensitization. P19429+P45379. IANBD-labeled TnC RTF fluorescence at EC20 calcium; 0% EC20 calcium, 100% full calcium. activation, % at 7.2 µM. actives 0.24% (n = 340,000). AID 493008;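 active = activation above the mean over all tested compounds plus 3 SD, cut at about 30% in these data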;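 also: rise in fluorescence read as greater calcium sensitivity of cardiac thin filaments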
RTF inh confirm – cardiac RTF calcium sensitivity inhibition, confirmation. shares compounds with Cardiac RTF inh. reconstituted cardiac thin filaments, calcium sensitivity fluorescence. inhibition, % at 7.15 µM. actives 8% (n = 360); in the data active = inhibition above about 18%
Keap1 Kelch bind – binders of human Keap1 Kelch domain | max delta Tm, degrees C | shares compounds with Keap1 Nrf2 FP | actives 8% (n = 400) | Keap1 Kelch thermal shift, delta Tm; hits give high values; in the data active = max delta Tm above about 0.48 degrees C
Dye-only ctr – counter-screen for Keap1 thermal shift hits: dye-only artifacts | shares compounds with Keap1 Nrf2 FP | 140 tested, under 10 active | delta Tm, degrees C (concentration not given with the values) | Sypro Orange dye-only thermal melt, no protein, delta Tm; top dose 26 µM | AID 651858;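 active = at highest dose tested, delta Tm positive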
* marks the source's active call; other numbers are inactive results; · = no result given; ! = not confirmed by another sample. In the library only some 0.73% were active in any assay of this set; here they are far more common.

SMILES	Keap1 Nrf2 FP	DDE Tn7 FP inh	Tn6 DDE FP	LANA DNA inh	Cardiac RTF inh	cardiac RTF act	others
CN1/C(=C\C=C2C(=O)NC(=O)NC2=O)C(C)(C)c2ccccc21	32*	-29	5	28	-182	109*	Keap1 Kelch bind=-0.19;Dye-only ctr=-21
CC(NC(=O)OCc1ccccc1)[P+](=O)O (centres undefined)	·	-9	0	·	·	·
CCC(C)/C=C(C)/C=C/C1=CC2=C(Cl)C(=O)C(C)(OC(C)=O)C(=O)C2=CO1 (centres undefined)	1	·	·	6	3	-1
CC(C)(C)c1o[nH]c(=O)c1CC(N)C(=O)O (centres undefined)	1	2	0	-2	21*	2	RTF inh confirm=-5
Oc1ccc2c3c1O[C@H]1c4oc5ccccc5c4C[C@@]4(O)[C@@H](C2)N(CC2CC2)CC[C@]314	-6	-1	-4	0	27*	-1	RTF inh confirm=5
CC12CC3CC(C)(C1)CC(N)(C3)C2	0	7	-4	-2	17*!	0	RTF inh confirm=-2
CCC(C)(O)C(=O)OC1C(=O)OC2CC3C(C)=CC(O)C(O)C3(C)C3C4(O)OCC23C1C(C)C4O (centres undefined)	·	6	-4	·	·	·
C=CCn1cc(C=C2C(=O)NC(=O)NC2=O)c2ccccc21	6	-2	-6	7	2	-3
N#CCC[C@@H]1CC[C@]2(CCCN(Cc3ccccn3)C2)O1	·	-5	-3	·	·	·
Cn1cc(/C=C2\C(=O)NC(=O)N(c3ccccc3)C2=O)c2ccccc21	49*	1	1	88*	-3	2	Keap1 Kelch bind=-0.13
COC(=O)C1=C[C@H]([C@@H](C)[C@H](OC)c2ccccc2Br)[C@@H]2[C@H]1c1ccccc1N2C	·	-14	-1	·	·	·
C[C@H](NC(=O)OCc1ccccc1)C(=O)NC(Cc1ccccc1)P(=O)(Oc1ccccc1)Oc1ccccc1 (some centres undefined)	·	5	0	·	·	·
CN(C)C1C(=O)C(C(N)=O)=C(O)C2(O)C(=O)C3=C(O)c4c(O)cccc4C(C)(O)C3C(O)C12 (centres undefined)	-1	-5	-15	58	30*	-8	RTF inh confirm=-4
O=C(NC(CCC(O)CO)P(=O)(Oc1ccccc1)Oc1ccccc1)OCc1ccccc1 (centres undefined)	·	-6	4	·	·	·
CN1CC[C@@H]2CN[C@H](c3ccccc3)C[C@@H]21	·	1	-2	·	·	·
Brc1ccc2c(c1)-n1nncc1CNC2	·	-6	5	·	·	·
C=C1C(=O)C(C)=C2C(=O)N3Cc4[nH]c5ccccc5c4CC3(C(=O)OC)C12 (centres undefined)	·	1	8	·	·	·
CCCC/C(C)=C/[C@@H](NP(=O)(c1ccccc1)c1ccccc1)c1ccccc1	-3	14*	5	0	1	-5
O=C1NC(=O)C(=Cc2cn(CCOc3ccc4c(c3)OCO4)c3ccccc23)C(=O)N1	-3	·	·	11	-25	159*
CCN1C(=O)C(=Cc2ccc(N3CCOCC3)o2)C(=O)N(CC)C1=S	-10	2	1	-3	-32	33*
CC(C)C(C(=O)NC(C)(C)C)N1C(=O)CN=C(c2ccccc2)c2ccccc21 (centres undefined)	·	-2	-1	·	·	·
CN1/C(=C\C=Nc2ccccc2)C(C)(C)c2ccccc21	2	-8	6	2	-23	9
C=CCN1C(=O)/C(=C\c2ccc(N3CCOCC3)o2)C(=O)NC1=S	-109	-1	-14	-30	-41	49*
COc1ccc([C@@H]2C[C@H]3[C@@H](CN2)CON3C)cc1	·	-3	-9	·	·	·
Cc1nc2ccccc2c(=O)n1-c1cc(F)ccc1F	1	-4	1	-1	28*	0	RTF inh confirm=-3
SMILES	Keap1 Nrf2 FP	DDE Tn7 FP inh	Tn6 DDE FP	LANA DNA inh	Cardiac RTF inh	cardiac RTF act	others
Oc1ccc2c3c1O[C@H]1c4[nH]c5ccccc5c4C[C@@]4(O)[C@@H](C2)N(CC2CC2)CC[C@]314	-4	-2	4	-1	13	5
C[N+]12CCC(CC1)C(=C(c1ccccc1)c1ccccc1)C2	-1	-9	1	0	19*	0	RTF inh confirm=-2
COC(=O)C1=C(c2ccc(OC(F)(F)F)cc2)C[C@@H]2CC[C@H]1N2C(=O)NCc1ccco1	·	-1	-1	·	·	·
CN1C(=O)/C(=C\c2ccc(N3CCCCCC3)cc2)C(=O)NC1=S	3	-1	-5	2	-5	0
CCN(CC)c1ccc(N=Cc2c(O)n(Cc3ccco3)c(=O)[nH]c2=O)cc1	-6	-1	-11	20	-51	79*
Fc1ccc2nc(-c3ccc(CN4CCC(n5nnc6ccccc65)CC4)cc3)c(-c3ccccc3)nc2c1	·	5	-9	·	·	·
Cc1ccc(C)c(Cn2c(C(=O)O)c(C=O)c3ccccc32)c1	-110	-6	-2	-24	-109	86*
CC(C)C[C@H]1C(=O)N2CCC[C@H]2[C@]2(O)O[C@](NC(=O)[C@@H]3C=C4c5cccc6[nH]cc(c56)C[C@H]4N(C)C3)(C(C)C)C(=O)N12	34*	·	·	67*	-90	67*
CC1(O)CCN2C(=O)CCc3cccc1c32 (centres undefined)	44*	0	6	26	-16	4	Keap1 Kelch bind=-0.09
Cc1cccc(CN(C)C)c1OC(=O)N(C)C	-2	-1	6	2	34*	1	RTF inh confirm=1
CCC(CO)NC(=O)C1C=C2c3cccc4[nH]cc(c34)CC2N(C)C1 (centres undefined)	-4	3	-5	3	-29	16
C#C[C@]1(O)CC[C@H]2[C@@H]3CCC4=Cc5nc6nc7ccccc7n6cc5C[C@]4(C)[C@H]3CC[C@@]21C	-7	1	1	4	-37	38*
Cc1nc2ccccc2c(=O)n1-c1ccc(F)cc1F	-1	1	-2	-1	-6	-6
O=C(NCCN1CCC2(CC1)C(=O)NCN2c1ccccc1)c1cccs1	·	-2	-6	·	·	·
CN1C(=O)/C(=C/c2ccc(N3CCCCCC3)o2)C(=O)NC1=S	-12	-3	-3	-3	-37	86*
COC1CC=C2CCN3CCC4=C(CC(=O)OC4)C23C1 (centres undefined)	·	-5	-8	·	·	·
CC[C@H](C)/C=C(C)/C=C/C1=CC2=C(Cl)C(=O)[C@@](C)(OC(C)=O)C(=O)C2=CO1	-9	·	·	28	42*	-47
